Assay outcomes: PubChem, several laboratories
This is a sample that favours compounds with a hit; in the whole collection about 12% have one here.
CHOP inhibitor = inhibitors of CHOP induction in ER stress response. CHO-K1 CHOP-promoter luciferase, tunicamycin-induced, 15-18 h. inhibition, % at 10 µM. 220,000 compounds, 3.8% hits;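 active = compounds that reduced the stress-induced luciferase reporter signal by more than about 70% of percent inhibition, limit read from the data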;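 also: 0% = tunicamycin plus vehicle and 100% = wells without tunicamycin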
L major viab = reduces viability of Leishmania major promastigotes; inhibition, % at 10 µM; resazurin fluorescence viability; 200,000 compounds, 9% hits; AID 1063; in the data active = inhibition above about 50%;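 also: promastigotes grown with compound for 44 hours at 28 °C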
Autophagy HCS = alters autophagy in cells | MEF GFP-LC3 puncta imaging; test concentration mostly 10 µM | calls only at 10 µM (by protocol) | AID 463193 | 190,000 compounds, 0.98% hits;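 active = percentage of spot-positive cells more than 3 SD above its plate mean, without a fluorescence outlier flag or 80% toxicity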;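 also: spot-positive cell cutoff set from DMSO-treated cells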
Dynein cargo inh = blocks dynein driven cargo transport along microtubules | 220,000 compounds, 0.47% hits | 3617.4 mouse cells, GR-EGFP nuclear translocation imaging; test concentration mostly 20 µM; stimulated with dexamethasone, 1 µM; active compounds read low | z-score, hits read low;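 active = plate z-score of nuclear minus cytoplasmic receptor signal below a set negative limit, without overly bright fluorescence or cell loss, cut at about -3.5 in these data, passing the limit was not always enough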;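 also: z-score of nuclear minus cytoplasmic ring GR-EGFP intensity difference per well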
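Buffer or medium: tet-free, stripped-serum medium; reagent: dexamethasone at 1.0 µM final, 30 min; incubation: 48 h induction, 1 h compound, 30 min dex at 37 °C; measured by: formaldehyde fixation, Hoechst nuclear stain, 10x automated fluorescence imaging; read-out: nuclear-to-cytoplasmic GR-EGFP distribution per well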
bCat nuc transl = modulators of beta-catenin nuclear translocation | HeLa beta-catenin nuclear translocation, immunofluorescence imaging | nuclear translocation activity, % at 5 µM | 190,000 compounds, 0.3% hits | AID 1665;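 active = nuclear translocation activity above 50% at 5 µM, with a well cell count of 50 or more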;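 also: per-cell ratio of nuclear to cytoplasmic median beta-catenin stain intensity; plate controls were DMSO negative control for no effect and GSK-3 inhibitor IX positive control for full effect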
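Test system: human HeLa cells, endogenous beta-catenin. Times: 24 h compound exposure, 37°C. Measured by: beta-catenin immunofluorescence imaging with DAPI.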
MT stabilizer = stabilizes microtubules in HeLa cells; HeLa tubulin immunostaining HCS, 24 h; share of cells brighter than vehicle mean+2SD; % tubulin-high responders, % at 10 µM; 200,000 compounds, 0.83% hits;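 active = plate Z-score above 3 for both tubulin-high and condensed-nucleus cell shares, with cell loss under 80%, at 10 µM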;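 also: anti alpha tubulin signal scored within the nucleus-defined area of each cell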
The depositor's hits bear a star.

Results for Clc1ccc2nc(NC3=NCN(CCN4CCOCC4)CN3)nc(-c3ccccc3)c2c1 ?
bCat nuc transl: 0

How did Cc1ccc(NC(=O)C(OC(=O)c2cc(C)oc2C)c2ccccc2)cc1 (stereo not given) do in these assays?
CHOP inhibitor: 54; L major viab: 52*; Autophagy HCS: inactive; Dynein cargo inh: 0.4; bCat nuc transl: -1; MT stabilizer: 2

What do the screens show for `Cc1cc(C(=O)Nn2cnc3ccccc3c2=O)ccc1[N+](=O)[O-]`?
CHOP inhibitor: 18; L major viab: -5; Autophagy HCS: inactive; Dynein cargo inh: 1.1; bCat nuc transl: 3; MT stabilizer: 2

What do the screens show for `CC(C)Cn1c(N)c(C(=O)COC(=O)c2cc(C3CC3)nc3ccccc23)c(=O)n(C)c1=O`?
CHOP inhibitor: 27; L major viab: 57*; Autophagy HCS: inactive; Dynein cargo inh: -0.3; bCat nuc transl: 3; MT stabilizer: 6

How did CCOc1cc(/C=C/C(=O)Nc2ccc(C(=O)NCCN(CC)CC)cc2)ccc1OCC(C)C do in these assays?
CHOP inhibitor: 17; L major viab: 53*; Autophagy HCS: inactive; Dynein cargo inh: 3.6; bCat nuc transl: 33; MT stabilizer: 68

Results for COc1ccc(/C=C2\SC(=O)N(CCNC(=O)Cc3coc4cc(OC)ccc34)C2=O)cc1 ?
CHOP inhibitor: 63; L major viab: 59*; Autophagy HCS: inactive; Dynein cargo inh: 1.3; MT stabilizer: 3

How did COc1ccc(/C=C/C(=O)OCCCN(C)C)cc1 do in these assays?
CHOP inhibitor: 11; L major viab: 5; Autophagy HCS: inactive; Dynein cargo inh: -1; bCat nuc transl: 0; MT stabilizer: 7

Results for CCCOc1ccc2c3c(c(=O)oc2c1OCCC)CCCC3 ?
CHOP inhibitor: 39; L major viab: 54*; Autophagy HCS: inactive; Dynein cargo inh: -0.32; bCat nuc transl: -1; MT stabilizer: 2

What do the screens show for `Fc1ccc(-c2nnc(NC3=NCCCCC3)o2)cc1`?
CHOP inhibitor: 75*; L major viab: -15; Autophagy HCS: inactive; Dynein cargo inh: 2.4; bCat nuc transl: -1; MT stabilizer: 8

How did Cc1ccccc1C(OCCN(C(C)C)C(C)C)c1ccccc1 (stereo not given) do in these assays?
CHOP inhibitor: -12; L major viab: 8; Autophagy HCS: inactive; Dynein cargo inh: -0.76; bCat nuc transl: -2; MT stabilizer: 3

What do the screens show for `O=C(NCc1csc(-c2cccs2)n1)c1cccc(Cl)c1`?
CHOP inhibitor: 28; Dynein cargo inh: -0.37; bCat nuc transl: -3

What do the screens show for `CCOc1cc(/C=C2\C(=O)N(c3nc(-c4ccc(Br)cc4)cs3)N=C2c2ccccc2)ccc1O`?
CHOP inhibitor: -41; L major viab: 100*; Autophagy HCS: inactive; Dynein cargo inh: -0.34; bCat nuc transl: -14; MT stabilizer: 5

What do the screens show for `CCN1CCCC1CNC(=O)C1CCN(Cc2nc(-c3cccc(Br)c3)oc2C)CC1` (stereo not given)?
CHOP inhibitor: -27; L major viab: 99*; Autophagy HCS: inactive; Dynein cargo inh: 0.11; bCat nuc transl: -4; MT stabilizer: 4

How did Cc1cc(N2CCN(C(=O)c3ccco3)CC2)n2nc(-c3cccc(Cl)c3)cc2n1 do in these assays?
CHOP inhibitor: 96*; L major viab: 11; Autophagy HCS: inactive; Dynein cargo inh: 0.34; bCat nuc transl: -6; MT stabilizer: 5

How did COc1cccc(Nc2nc(=O)[nH]nc2C)c1 do in these assays?
CHOP inhibitor: -11; L major viab: -5; Autophagy HCS: inactive; Dynein cargo inh: 0.083; MT stabilizer: 2

How did CN(C)CCNc1nc2sc3c(c2c(=O)n1CCc1ccccc1)CCCCC3 do in these assays?
CHOP inhibitor: 2; Dynein cargo inh: 1.1; bCat nuc transl: -2

How did COc1ccc(/C=N/N2CCN(C3c4ccccc4-c4ccccc43)CC2)cc1O do in these assays?
CHOP inhibitor: 92*; L major viab: 67*; Autophagy HCS: inactive; Dynein cargo inh: -0.33; bCat nuc transl: 2; MT stabilizer: 3

What do the screens show for `CS(=O)(=O)N1CCN(C2Cc3ccccc3C2)CC1`?
CHOP inhibitor: -26; L major viab: 36; Autophagy HCS: inactive; Dynein cargo inh: -0.87; MT stabilizer: 1

What do the screens show for `CCN1CCCC1CNC(=O)CSCc1nc(-c2ccccc2C)oc1C` (stereo not given)?
CHOP inhibitor: 35; L major viab: 99*; Autophagy HCS: inactive; Dynein cargo inh: 1.5; MT stabilizer: 5

Results for CCc1ccccc1NC(=O)CSc1nnc(-c2ccco2)n1N ?
CHOP inhibitor: 9; L major viab: -8; Autophagy HCS: inactive; Dynein cargo inh: -0.25; MT stabilizer: 2

What do the screens show for `C/C=C/C=N/NC(=O)CN(c1ccc(Br)cc1)S(=O)(=O)c1ccccc1`?
CHOP inhibitor: 37; L major viab: 1; Autophagy HCS: inactive; Dynein cargo inh: -0.56; bCat nuc transl: -3; MT stabilizer: 2

Results for CCOC(=O)C1=C(C)NC2=C(C(=O)CCC2)C1c1cc(OC)ccc1OC (stereo not given) ?
CHOP inhibitor: 20; L major viab: 0; Autophagy HCS: inactive; Dynein cargo inh: 0.52; bCat nuc transl: -3; MT stabilizer: 4

What do the screens show for `CCOc1ccc(C(F)(F)F)cc1NC(=O)c1ccc(OC)c([N+](=O)[O-])c1`?
CHOP inhibitor: -6; L major viab: -2; Autophagy HCS: inactive; Dynein cargo inh: 1; bCat nuc transl: 2; MT stabilizer: 3

What do the screens show for `COc1ccc(S(=O)(=O)N2CCC(O)(c3cccnc3)CC2)cc1OC`?
CHOP inhibitor: 19; L major viab: 6; Autophagy HCS: inactive; Dynein cargo inh: -0.86; bCat nuc transl: -6; MT stabilizer: 3

How did Cc1ccc(-n2nnc3c(SCC(=O)NCC4CCCO4)ncnc32)cc1 (stereo not given) do in these assays?
CHOP inhibitor: -78; L major viab: 86*; Autophagy HCS: inactive; Dynein cargo inh: 0.028; MT stabilizer: 1

What do the screens show for `CCCCOc1ccccc1Cn1c(=O)oc2ccccc21`?
CHOP inhibitor: 88*; L major viab: 9; Autophagy HCS: inactive; Dynein cargo inh: 0.043; bCat nuc transl: -2; MT stabilizer: 3

What do the screens show for `O=C(Nc1ccc(Cl)cn1)c1cccc(F)c1`?
L major viab: 1; Autophagy HCS: inactive; Dynein cargo inh: 0.021; bCat nuc transl: 100*; MT stabilizer: 39*
